Data set [1] relates to RAW264.7. The data set can be described thus: Cytotoxicity against mouse RAW264.7 cells assessed as reduction in cell viability at 50 uM after 48 hrs by MTT assay. It counts as cell-based. The settings on record: raw264.7, 48 h. A digest of the protocol:
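RAW264.7 cells seeded at 2 x 10⁵/well and grown 24 h, then exposed to 25 or 50 µM (ethanol ≤1%) for 48 h. MTT 0.5 mg/mL added for 2 h at 37 °C, formazan dissolved in DMSO, OD read at 595 nm. Viability given relative to untreated control, mean SD.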
(Formazan colour is commonly taken as a measure of viable cells.)

The test system of data set [2] is Peritoneal macrophage. The data set can be described thus: Cytotoxicity against C57/BL6 mouse peritoneal macrophages assessed as reduction in cell viability at 50 uM after 48 hrs by MTT assay. In kind it is cell-based.
The subject of data set [3] is RAW264.7. The data set can be described thus: Antiinflammatory activity in mouse RAW264.7 cells assessed as inhibition of LPS-induced TNFalpha production by measuring TNFalpha levels incubated with LPS for 1 hr followed by compound addition measured after 48 hrs by ELISA (reference value: 58.6 +/- 7.4 ng/ml). It counts as functional. A general note: ELISA stands for enzyme-linked immunosorbent assay.

In data set [4] the test system is RAW264.7. As to the kind of experiment: Antiinflammatory activity in mouse RAW264.7 cells assessed as inhibition of LPS-induced IL-12 production by measuring IL-12 levels incubated with LPS for 1 hr followed by compound addition measured after 48 hrs by ELISA (reference value: 4839.2 +/- 2.2 pg/ml). In kind it is functional.
Data set [5] relates to RAW264.7. The data set can be described thus: Immunomodulatory activity in LPS-stimulated mouse RAW264.7 cells assessed as decrease in MHC-2 expression at 50 uM incubated with LPS for 1 hr followed by compound addition measured after 24 hrs by flow cytometry. It counts as functional, cell-based. A digest of the protocol: (§1)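 RAW 264.7 cells (4 x 10⁵/well, triplicate) given E. coli LPS 1 µg/mL for 1 h, then treated at 50 µM for 24 h. Cells Fc-blocked with anti-CD16/32 and stained with FITC anti-CD80, anti-CD86 or anti-MHC II (I-A^b). Two independent experiments.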

The test system of data set [6] is J774.A1. As to the kind of experiment: Antiinflammatory activity in mouse J774A.1 cells assessed as inhibition of LPS-induced IL-1beta production by measuring IL-1beta levels incubated with LPS for 1 hr followed by compound addition measured after 24 hrs by ELISA (reference value: 382.3 +/- 50 pg/ml). It counts as functional.
In data set [7] the test system is RAW264.7. As to the kind of experiment: Antiinflammatory activity in mouse RAW264.7 cells assessed as inhibition of LPS-induced IL-6 production by measuring IL-6 levels incubated with LPS for 1 hr followed by compound addition measured after 48 hrs by ELISA (reference value: 2.9 +/- 0.3 ng/ml). In kind it is functional.
The subject of data set [8] is RAW264.7. The data set can be described thus: Antiinflammatory activity in mouse RAW264.7 cells assessed as inhibition of LPS/IFNgamma-induced NO production by measuring NO levels incubated with LPS/IFNgamma for 1 hr followed by compound addition measured after 48 hrs by Griess assay (reference value: 55 +/- 2.6 microM). It counts as functional. For orientation: Nitrite, measured by Griess reagent, commonly stands in for NO production.

The test system of data set [9] is RAW264.7. As to the kind of experiment: Antiinflammatory activity in mouse RAW264.7 cells assessed as inhibition of LPS/IFNgamma-induced NO production at 50 uM incubated with LPS/IFNgamma for 1 hr followed by compound addition measured after 48 hrs by Griess assay relative to control. In kind it is functional.
The nature of data set [10]: Antioxidant activity assessed as DPPH radical scavenging activity after 30 mins by spectrophotometric method. In kind it is functional. A digest of the protocol:
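Left 30 min at room temperature in the dark and absorbance read at 510 nm. IC50 taken graphically from the linear range of the concentration versus scavenging plot. Run twice, each in triplicate.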

In data set [11] the test system is RAW264.7. As to the kind of experiment: Immunomodulatory activity in LPS-stimulated mouse RAW264.7 cells assessed as decrease in CD80 expression at 50 uM incubated with LPS for 1 hr followed by compound addition measured after 24 hrs by flow cytometry. In kind it is functional, cell-based. A digest of the protocol:
as §1

In data set [12] the test system is RAW264.7. As to the kind of experiment: Antiinflammatory activity in mouse RAW264.7 cells assessed as inhibition of LPS-induced CCL-2 production by measuring CCL-2 levels incubated with LPS for 1 hr followed by compound addition measured after 48 hrs by ELISA (reference value: 12.73 +/- 0.10 ng/ml). It counts as functional.
For data set [13], the system named is Mus musculus. As to the kind of experiment: Effect on IL-1beta production in ear tissue of croton oil-induced Balb/c mouse ear edema model at 0.1 mg/ear administered topically immediately post croton oil treatment by ELISA. It counts as functional, organism-based. A digest of the protocol: (§2)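 Half of each ear plug from the 4 h croton oil edema test (topical 0.1 mg/ear) was homogenized in extraction buffer (BSA 0.5%, PMSF 0.1%, […], EDTA 10mM, aprotinin 20kIU/ml) and spun at 440g for 15 min at 4 °C. IL-1β, IL-6 or CCL-2 in the supernatant measured by ELISA.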

Data set [14] relates to B-cell line. As to the kind of experiment: Antiproliferative activity against LPS-induced B cells isolated from splenocytes of C57/BL6 mouse at 50 uM incubated with LPS for 1 hr followed by compound addition measured after 72 hrs by MTT assay. It counts as functional, cell-based. A digest of the protocol: (§3)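 C57BL/6 splenocytes (1x10⁵/well) cultured in RPMI 1640 with 10% FBS. Stimulated 1 h with Con A 5 µg/mL (T cells) or E. coli LPS 1 µg/mL (B cells) at 37°C, 5% CO₂. Treated at 50 µM and cultured 72 h more, then read by MTT. Expressed as % proliferation relative to untreated stimulated cells.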

Data set [15] relates to Mus musculus. As to the kind of experiment: Antiinflammatory activity in croton oil-induced Balb/c mouse ear edema model assessed as inhibition of leucocyte infiltration at 0.1 mg/ear administered topically immediately post croton oil treatment and measured after 4 hrs by hematoxylin and eosin staining based light microscopic method. In kind it is functional, organism-based. A digest of the protocol:
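Ear plugs from the 4 h croton oil edema test in Balb/c mice were fixed 24 h in 70% ethanol, kept in 10% formalin, paraffin-embedded and cut at 4 µm. Sections stained with H&E and leucocyte infiltration judged qualitatively by light microscopy at 400x.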

Data set [16] deals with Mus musculus. As to the kind of experiment: Inhibition of myeloperoxidase activity in ear tissue of croton oil-induced Balb/c mouse ear edema model at 0.1 mg/ear administered topically immediately post croton oil treatment by spectrophotometric method. In kind it is functional, organism-based. A digest of the protocol: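 Ear tissue homogenized in PBS and the pellet resuspended in 0.5% HTAB, then given 3 freeze/thaw cycles. Cleared supernatant mixed 1:1 with 6 mM o-phenylenediamine in 10 mM citrate pH 4.5, with 20% H₂O₂ added. Stopped after 15 min with 1 M H₂SO₄ and read spectrophotometrically.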

The subject of data set [17] is Mus musculus. As to the kind of experiment: Inhibition of IL-6 production in ear tissue of croton oil-induced Balb/c mouse ear edema model at 0.1 mg/ear administered topically immediately post croton oil treatment by ELISA. It counts as functional, organism-based. A digest of the protocol: as §2
Data set [18] concerns Mus musculus. As to the kind of experiment: Inhibition of CCL-2 production in ear tissue of croton oil-induced Balb/c mouse ear edema model at 0.1 mg/ear administered topically immediately post croton oil treatment by ELISA. It counts as functional, organism-based. A digest of the protocol:
as §2

The subject of data set [19] is Murine T-cell line. The data set can be described thus: Antiproliferative activity against Con-A-induced T cells isolated from splenocytes of C57/BL6 mouse at 50 uM incubated with Con-A for 1 hr followed by compound addition measured after 72 hrs by MTT assay. In kind it is functional, cell-based. A digest of the protocol:
as §3

In data set [20] the test system is RAW264.7. As to the kind of experiment: Immunomodulatory activity in LPS-stimulated mouse RAW264.7 cells assessed as decrease in CD86 expression at 50 uM incubated with LPS for 1 hr followed by compound addition measured after 24 hrs by flow cytometry. It counts as functional, cell-based. A digest of the protocol: as §1
The test system of data set [21] is Mus musculus. The data set can be described thus: Antiinflammatory activity in Balb/c mouse ear edema model assessed as inhibition of croton oil-induced ear edema at 0.1 mg/ear administered topically immediately post croton oil treatment and measured after 4 hrs relative to control. In kind it is functional. A digest of the protocol:
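Female Balb/c mice 8–10 weeks old (n = 6/group). 20 µL of 2.5% v/v croton oil applied to the inner surface of the right ear, acetone vehicle to the left. Treatment given topically straight after, 0.1 mg/ear in 20 µL, with acetone as negative control. Killed at 4 h and 6 mm plugs taken from both ears. Edema read as right minus left ear plug weight, mean S.D.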

Calls of active or inactive are those of the source. No cut-off for these calls is given here.

For orientation: inhibition means the percentage by which the read-out fell short of the control. One may read the IC50 as the concentration that inhibits the measured activity by half.

In the case of `O=C(O)c1ccc(/C=N/Nc2ccc([N+](=O)[O-])cc2[N+](=O)[O-])cc1`, the Activity result in data set [1] and in data set [2] was “Toxic” in each case.
As for `COc1ccc(/C=N/Nc2ccccc2)c(O)c1`, the Activity result in data set [1] and in [2] was “Toxic” each time.
In the case of `O=[N+]([O-])c1ccc(/C=N/c2ccccc2S)cc1`, the Activity result in data set [1] and in [2] was “Toxic” each time.
On to `O=C(O)c1ccc(/C=N/Nc2ccccc2)cc1`, for which the Activity result in data set [1] and in data set [2] was “Toxic” in each case.
Take `Oc1ccc(/C=N/c2ccccc2O)c(O)c1`: the Activity in [3] amounted to 44.8 ng/mL; in data set [4], 9.3 pg/mL; in data set [6], 188.3 pg/mL; in [7], 2.3 ng/mL; in [8], 14.6 µM; in [12], 5.5 ng/mL. Further, the result in [5] was inactive. The inhibition at 50 µM in data set [9] is 90%. In data set [10], the IC50 worked out at 49.1 µM. Also, the outcome in [11] was Active.
Regarding `O=[N+]([O-])c1ccc(N/N=C/c2cc(Br)ccc2O)c([N+](=O)[O-])c1`, the Activity entry in data set [1] and in data set [2] was “Toxic” in each case.
As for `O=C(O)c1ccc(/C=N/c2ccccc2O)cc1`, the Activity was determined as 30.6 ng/mL in data set [3]; 12.7 pg/mL in [4]; 53.4 pg/mL in data set [6]; 2.2 ng/mL in data set [7]; 9.5 µM in [8]; 3.7 ng/mL in data set [12]. Moreover, the outcome in data set [13] and in data set [5] was inactive. Moreover, the outcome in data set [14], in data set [19], in data set [20] and in data set [11] was Active. For the same compound, the “inhibition of leucocyte infiltration (qualitative)” value (“inhibition … (qualitative)” below) in data set [15] was “Active”. Also, the inhibition entry in data set [16], in data set [17] and in [18] was “Active” each time. Also, in [9], the inhibition at 50 µM amounted to 90%. For the same compound, the “inhibition (INH)” value in [21] was 40%. Besides, the IC50 in data set [10] worked out at 36.6 µM.
For `O=C(O)c1ccccc1/C=N/c1ccccc1O`, the Activity stood at 57.4 ng/mL in data set [3]; 34 pg/mL in data set [4]; 76.7 pg/mL in data set [6]; 2.3 ng/mL in data set [7]; 22.6 µM in [8]; 6.1 ng/mL in data set [12]. Also, the result in data set [14] and in data set [19] was Active. In addition, the result in data set [5] and in [11] was inactive. The IC50 in [10] is 34.1 µM.
For `COc1ccc(/C=N/c2ccccc2O)cc1O`, the Activity turned out to be 60.5 ng/mL in [3]; 7.7 pg/mL in data set [4]; 120.3 pg/mL in data set [6]; 2.4 ng/mL in data set [7]; 8.1 µM in data set [8]; 9.7 ng/mL in data set [12]. For the same compound, the result in [5] was inactive. Further, the inhibition at 50 µM in data set [9] was 90%. In addition, in data set [10], the IC50 came out at 34.5 µM. Also, in data set [11], the result was Active.
Take `C[C@@H]1C[C@H]2[C@@H]3CCC4=CC(=O)C=C[C@]4(C)[C@@]3(F)[C@@H](O)C[C@]2(C)[C@@]1(O)C(=O)CO` [DEXAMETHASONE]: the “inhibition … (qualitative)” value in data set [15] was “Active”. Moreover, the “inhibition (INH)” value in data set [21] is listed as 90%.
As for `COc1ccc(/C=N/c2ccccc2O)cc1`, the Activity in data set [3] was determined as 44.2 ng/mL; in data set [4] it was 4.7 pg/mL; in [6], 88.2 pg/mL; in [7], 2.1 ng/mL; in [8] it was 4.8 µM; in data set [12] it was 7.9 ng/mL. In addition, the result in data set [13] and in data set [5] was inactive. Further, the outcome in data set [14], in [19], in [20] and in data set [11] was Active. Further, the “inhibition … (qualitative)” value in data set [15] was “Active”. For the same compound, the inhibition result in data set [16], in [17] and in data set [18] was “Active” in each case. Also, the inhibition at 50 µM in data set [9] is 90%. Further, in data set [21], the “inhibition (INH)” value was 40%. The IC50 in data set [10] was found to be 45.8 µM.
Consider `COc1ccc(/C=N/Nc2ccc([N+](=O)[O-])cc2[N+](=O)[O-])cc1O`, for which the Activity result in data set [1] and in [2] was “Toxic” each time.
On to `Oc1ccccc1/C=N/c1ccccc1O`, for which the Activity in [3] was found to be 58.4 ng/mL; in [4], 5.5 pg/mL; in [6], 62.3 pg/mL; in [7], 2.5 ng/mL; in data set [8] it was 5.9 µM; in data set [12] it was 7.2 ng/mL. For the same compound, the outcome in [14] and in data set [19] was Active. Besides, the result in data set [5] and in data set [11] was inactive. The inhibition at 50 µM in [9] was 90%. Also, the IC50 in data set [10] was 35.9 µM.
